Blank lines part the entries; values can stand above or below the compound they belong to. Calls of active or inactive are those of the source. No cut-off for these calls is given here.
Assays:
[1] = molecular target: T1, 5-hydroxytryptamine receptor 2A (Homo sapiens, UniProt P28223); assay: Agonist activity at human 5HT2A receptor expressed in HEK293 cells assessed as induction of intracellular calcium release at 100 to 1000 uM by fluorescence assay; assay type: functional, cell-based
In short: (§1)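 Stable polyclonal h5-HT2A or h5-HT2C HEK293 cells plated on poly-D-lysine wells, loaded next day with Fluo-4/AM for 1 h at 37 °C. Buffer was HBSS with 20 mM HEPES, 1 mM CaCl₂, 1 mM MgCl₂, 2.5 mM probenecid, pH 7.4. Fluorescence read at 485/525 nm before and up to 90 s after agonist addition. Responses normalised to 5-HT on the same plate. Duplicate, 4−10 experiments.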

[2] = molecular target: T2, 5-hydroxytryptamine receptor 2C (Homo sapiens) (UniProt P28335); assay: Agonist activity at human 5HT2C receptor expressed in HEK293 cells assessed as induction of intracellular calcium release at 100 to 1000 uM by fluorescence assay; assay type: functional, cell-based; in short: as §1
T2 sequence (whole entry): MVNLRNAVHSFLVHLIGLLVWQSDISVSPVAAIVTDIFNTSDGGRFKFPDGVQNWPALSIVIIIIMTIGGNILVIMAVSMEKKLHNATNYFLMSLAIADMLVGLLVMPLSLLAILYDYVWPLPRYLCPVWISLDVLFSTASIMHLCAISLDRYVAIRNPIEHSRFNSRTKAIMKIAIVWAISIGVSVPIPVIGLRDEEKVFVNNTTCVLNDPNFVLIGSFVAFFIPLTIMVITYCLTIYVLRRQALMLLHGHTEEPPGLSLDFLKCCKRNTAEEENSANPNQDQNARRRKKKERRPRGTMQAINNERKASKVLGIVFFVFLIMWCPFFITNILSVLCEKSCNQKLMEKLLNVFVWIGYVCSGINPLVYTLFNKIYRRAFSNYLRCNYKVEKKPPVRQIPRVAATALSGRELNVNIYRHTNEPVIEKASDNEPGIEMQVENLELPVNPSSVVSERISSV

[3] = molecular target: T3, 5-hydroxytryptamine receptor 2C (Homo sapiens, UniProt P28335); assay: Antagonist activity at human 5HT2C receptor expressed in HEK293 cells assessed as inhibition of 5HT-induced intracellular calcium release measured for 90 secs by fluorescence assay; assay type: functional, cell-based
T3 sequence (P28335 whole entry): T2 sequence (whole entry)

[4] = molecular target: T1, 5-hydroxytryptamine receptor 2A; assay type: functional, cell-based, HEK293
[5] = molecular target: T3, 5-hydroxytryptamine receptor 2C; assay: Displacement of [3H]mesulergine from human 5HT2C receptor expressed in tsA201 cell membranes after 1 hr by scintillation counting analysis
[6] = molecular target: T4, 5-hydroxytryptamine receptor 2C (Rattus norvegicus) (UniProt P08909); assay: Displacement of [125I]-N-(p-I-Bn)-THAZ from 5HT2C receptor in rat cerebellum membrane after 1 hr by scintillation counting analysis; assay type: cell membranes
T4 sequence (whole entry): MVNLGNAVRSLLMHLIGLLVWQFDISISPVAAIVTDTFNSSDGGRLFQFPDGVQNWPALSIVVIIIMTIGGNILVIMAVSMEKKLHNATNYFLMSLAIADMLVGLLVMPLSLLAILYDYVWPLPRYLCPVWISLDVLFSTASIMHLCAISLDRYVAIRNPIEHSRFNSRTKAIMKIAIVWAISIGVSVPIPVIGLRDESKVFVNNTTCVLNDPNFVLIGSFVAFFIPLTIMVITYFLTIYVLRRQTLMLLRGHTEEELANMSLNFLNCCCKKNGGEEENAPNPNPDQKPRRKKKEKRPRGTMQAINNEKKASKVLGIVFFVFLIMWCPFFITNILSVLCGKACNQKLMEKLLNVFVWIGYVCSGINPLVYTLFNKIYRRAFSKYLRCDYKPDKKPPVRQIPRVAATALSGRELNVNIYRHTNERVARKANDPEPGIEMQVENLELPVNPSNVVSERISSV

[7] = molecular target: T4, 5-hydroxytryptamine receptor 2C (Rattus norvegicus); assay: (§2) Displacement of [125I]-N-(p-I-Bn)-THAZ from 5HT2C receptor in rat cerebral cortex membrane after 1 hr by scintillation counting analysis; assay type: cell membranes
[8] = molecular target: T5, 5-hydroxytryptamine receptor 2C (Rattus norvegicus, UniProt P08909); assay: as §2; assay type: cell membranes
T5 sequence (P08909 whole entry): T4 sequence (whole entry)

[9] = molecular target: T4, 5-hydroxytryptamine receptor 2C (Rattus norvegicus); assay: Displacement of [125I]-N-(p-I-Bn)-THAZ from 5HT2C receptor in rat hippocampal membrane after 1 hr by scintillation counting analysis; assay type: cell membranes; settings: Hippocampus
[10] = molecular target: T4, 5-hydroxytryptamine receptor 2C (Rattus norvegicus); assay: Displacement of [125I]-N-(p-I-Bn)-THAZ from 5HT2C receptor in rat midbrain membrane after 1 hr by scintillation counting analysis; assay type: cell membranes
[11] = molecular target: T1, 5-hydroxytryptamine receptor 2A; assay: Agonist activity at human 5HT2A receptor expressed in HEK293 cells assessed as induction of intracellular calcium release up to 1000 uM measured up to 90 secs by fluorescence assay; assay type: functional, cell-based
In short: (§3)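 Stable polyclonal 5-HT2A or 5-HT2C HEK293 cells seeded on poly-D-lysine plates (6 × 10⁴ cells/well). Next day loaded with Fluo-4/AM for 1 h at 37 °C in HBSS/20 mM HEPES/1 mM CaCl₂/1 mM MgCl₂/2.5 mM probenecid, pH 7.4. Fluorescence (485 ex/525 em) recorded before and up to 90 s after agonist. Response relative to 5-HT on the same plate. Duplicate, at least three times.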

[12] = molecular target: T2, 5-hydroxytryptamine receptor 2C (Homo sapiens); assay: Agonist activity at human 5HT2C receptor expressed in HEK293 cells assessed as induction of intracellular calcium release up to 1000 uM measured up to 90 secs by fluorescence assay; assay type: functional, cell-based; in short: as §3
[13] = molecular target: T1, 5-hydroxytryptamine receptor 2A; assay: biochemical; assay type: cell-based, tsA201
[14] = molecular target: T2, 5-hydroxytryptamine receptor 2C (Homo sapiens); assay: Agonist activity at human 5HT2C receptor expressed in HEK293 cells assessed as accumulation of IP1 incubated for 1 hr at 37 degC followed by 15 mins at RT by TR-FRET assay relative to 5HT; assay type: functional, cell-based
In short: (§4)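 Polyclonal HEK293 lines stably expressing human 5-HT2A (variant 1) or 5-HT2C (INI isoform), detached and suspended at 1 × 10⁷ cells/mL in HBSS with 20 mM HEPES, 1 mM CaCl₂, 1 mM MgCl₂, pH 7.4. Ligands in buffer with 40 mM LiCl. Incubated 1 h at 37 °C, then 15 min RT. IP1 read by HTRF 665/615 ratio. Triplicate, at least four times.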

[15] = molecular target: T3, 5-hydroxytryptamine receptor 2C; assay: Agonist activity at human 5HT2C receptor expressed in HEK293 cells assessed as accumulation of IP1 incubated for 1 hr at 37 degC followed by 15 mins at RT by TR-FRET assay; assay type: functional, cell-based
[16] = molecular target: T1, 5-hydroxytryptamine receptor 2A; assay: Agonist activity at human 5HT2A receptor expressed in HEK293 cells assessed as induction of intracellular calcium release measured for 90 secs by fluorescence assay; assay type: functional, cell-based
[17] = molecular target: T1, 5-hydroxytryptamine receptor 2A; assay: Ratio of EC50 for human 5HT2A receptor by calcium fiux-based fluorescence assay to EC50 for 5HT2A by IP1 accumulation-based TR-FRET assay; assay type: functional
[18] = molecular target: T2, 5-hydroxytryptamine receptor 2C (Homo sapiens); assay: Agonist activity at human 5HT2C receptor expressed in HEK293 cells assessed as induction of intracellular calcium release by fluorescence assay relative to 5HT; assay type: functional, cell-based; in short: as §3
[19] = molecular target: T3, 5-hydroxytryptamine receptor 2C; assay: Agonist activity at human 5HT2C receptor expressed in HEK293 cells assessed as induction of intracellular calcium release measured for 90 secs by fluorescence assay; assay type: functional, cell-based; settings: read-out: EC50
[20] = molecular target: T1, 5-hydroxytryptamine receptor 2A; assay: Agonist activity at human 5HT2A receptor expressed in HEK293 cells assessed as accumulation of IP1 incubated for 1 hr at 37 degC followed by 15 mins at RT by TR-FRET assay relative to 5HT; assay type: functional, cell-based; in short: as §4
[21] = molecular target: T2, 5-hydroxytryptamine receptor 2C (Homo sapiens); assay: Ratio of EC50 for human 5HT2C receptor by calcium fiux-based fluorescence assay to […] accumulation-based TR-FRET assay; assay type: functional
[22] = molecular target: T1, 5-hydroxytryptamine receptor 2A; assay: Agonist activity at human 5HT2A receptor expressed in HEK293 cells assessed as induction of intracellular calcium release by fluorescence assay relative to 5HT; assay type: functional, cell-based; in short: as §3
[23] = molecular target: T1, 5-hydroxytryptamine receptor 2A; assay: Agonist activity at human 5HT2A receptor expressed in HEK293 cells assessed as accumulation of IP1 incubated for 1 hr at 37 degC followed by 15 mins at RT by TR-FRET assay; assay type: functional, cell-based
[24] = molecular target: T1, 5-hydroxytryptamine receptor 2A; assay: Agonist activity at human 5HT2A receptor expressed in HEK293 cells assessed as induction of intracellular calcium release at 1 mM measured for 90 secs by fluorescence assay; assay type: functional, cell-based; in short: as §1
[25] = molecular target: T1, 5-hydroxytryptamine receptor 2A; assay: Antagonist activity at human 5HT2A receptor expressed in HEK293 cells assessed as inhibition of 5HT-induced intracellular calcium release at 1 mM measured for 90 secs by fluorescence assay; assay type: functional, cell-based
In short: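 Fluo-4/Ca²⁺ read-out in stable h5-HT2A or h5-HT2C HEK293 cells (HBSS/HEPES/probenecid buffer, pH 7.4). Antagonist was added after the dye-loading wash, then cells were challenged with an EC₇₅−EC₈₅ concentration of 5-HT. Emission at 525 nm was monitored up to 90 s after agonist addition. Duplicate, repeated in independent experiments.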

T1 sequence (P28223 whole entry): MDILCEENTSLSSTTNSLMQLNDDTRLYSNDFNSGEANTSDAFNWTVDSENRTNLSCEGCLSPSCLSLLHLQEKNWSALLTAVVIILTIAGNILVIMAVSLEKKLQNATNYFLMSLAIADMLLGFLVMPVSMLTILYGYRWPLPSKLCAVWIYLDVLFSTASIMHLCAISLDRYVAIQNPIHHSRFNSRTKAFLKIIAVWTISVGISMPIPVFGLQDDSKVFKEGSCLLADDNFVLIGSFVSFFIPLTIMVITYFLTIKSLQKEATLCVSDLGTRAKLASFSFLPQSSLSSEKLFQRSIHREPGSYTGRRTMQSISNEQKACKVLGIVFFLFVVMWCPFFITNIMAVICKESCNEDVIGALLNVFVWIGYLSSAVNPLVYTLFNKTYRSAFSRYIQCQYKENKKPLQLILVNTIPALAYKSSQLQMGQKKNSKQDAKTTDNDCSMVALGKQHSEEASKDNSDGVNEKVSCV

SMILES: OC(c1ccccc1)C1CCN(CCc2ccccc2)CC1 (configuration not stated) [GLEMANSERIN]
Ki [3]: 10 µM
Ki ([4]; read-out: pKi (converted)): 0.00245 µM

SMILES: COc1noc2c1CNCC2
Activity [11]: Active
Activity [12]: Active

SMILES: Cn1oc2c(c1=O)CCNCC2
Activity [1]: Active
Ki [5]: > 300 µM
Activity [2]: Active
Ki ([13]; read-out: Ki): > 300 µM
Ki ([13]; read-out: pKi (converted)): > 316 µM

SMILES: c1ccc(COc2noc3c2CCNCC3)cc1
Ki [5]: 1.2 µM
Emax [14]: 105%
EC50 [15]: 0.23 µM
EC50 ([16]; read-out: EC50): 0.24 µM
Ratio EC50 [17]: 2
Emax [18]: 84%
EC50 [19]: 0.1 µM
Emax [20]: 77%
Ki ([13]; read-out: Ki): 3.3 µM
Ratio EC50 [21]: 2
Emax [22]: 59%
EC50 [23]: 1.3 µM

SMILES: COc1noc2c1CCN(C)CC2
Ki [5]: > 300 µM
Activity [24]: inactive
EC50 ([16]; hek293, read-out: EC50): > 1000 µM
EC50 ([16]; read-out: pEC50 (converted)): > 1000 µM
Activity [25]: inactive
Activity [2]: Active
Ki ([13]; read-out: Ki): > 300 µM
Ki ([13]; read-out: pKi (converted)): > 316 µM

More lines, now with the values ahead:

Activity [1]: Active
Activity [2]: Active
SMILES: c1ccc(COc2noc3c2CNCC3)cc1

Ki [5]: 0.31 µM
Activity [6]: inactive
Activity [7]: Dose-dependent effect
Ki [8]: 0.0102 µM
Activity [9]: inactive
Activity [10]: inactive
SMILES: O=c1c2c(on1Cc1ccc(I)cc1)CCNCC2

Ki [5]: 100 µM
Activity [11]: Active
Activity [12]: Active
Ki ([13]; read-out: Ki): 100 µM
SMILES: CCCn1oc2c(c1=O)CCNCC2

Ki [3]: 0.0025 µM
Ki ([4]; read-out: Ki): 0.00091 µM
SMILES: CN1CC2c3ccccc3Oc3ccc(Cl)cc3C2C1 (racemic) [ASENAPINE]

Ki [5]: 300 µM
Activity [11]: Active
Activity [12]: Active
Ki ([13]; read-out: Ki): 300 µM
SMILES: CCn1oc2c(c1=O)CCNCC2
